Results on 9 compounds are retold here after ChEMBL document CHEMBL3576855, “Spongosine production by a Vibrio harveyi strain associated with the sponge Tectitethya crypta” (J Nat Prod, 2015).

Data set [1] has as its system RAW264.7. The experiment in a line: Cytotoxicity against mouse RAW264.7 cells assessed as cell viability after 48 hrs by MTT assay. In kind it is cell-based. The following applies: raw264.7, 48 h.
Data set [2] relates to RAW264.7. The experiment in a line: Antiinflammatory activity in mouse RAW264.7 cells assessed as inhibition of LPS-stimulated nitric oxide production up to 30 ug/ml after 24 hrs by Colorimetry based Griess assay. In kind it is functional, cell-based. The procedure, abridged: (§1)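 RAW 264.7 murine macrophages were pretreated with the nucleosides for 1 h at 0.1, 0.3, 1.0, 3.0, 10 and 30 μg/mL, with n = 6 wells per concentration. LPS (3 μg/mL) was then added and cells incubated 24 h. Nitrite was measured with Griess stain and expressed as percent reduction versus the LPS control. Significance was tested by ANOVA with Dunnett's test.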
(Nitrite, measured by Griess reagent, commonly stands in for NO production.)

Data set [3] has as its system RAW264.7. Nature of the data set: Antiinflammatory activity in mouse RAW264.7 cells assessed as inhibition of LPS-stimulated nitric oxide production at 3 ug/ml after 24 hrs by Colorimetry based Griess assay. It is filed as functional. The following applies: RAW264.7, 24 h. An outline of the steps:
as §1

The structures appear in SMILES notation. The source made the active and inactive calls. The calls are words filed in the database; no cut-off is given here.

One may read the inhibition as the drop in the measured response relative to a control, in per cent. Take `Cc1cn([C@@H]2O[C@H](CO)[C@@H](O)[C@@H]2O)c(=O)[nH]c1=O`: the Activity result in data set [1] is listed as “Non-toxic”. For the same compound, the inhibition result in data set [2] is “Active”. With `COc1nc(N)c2ncn([C@@H]3O[C@H](CO)[C@@H](O)[C@H]3O)c2n1` [BVT.115959], in data set [1], the Activity result is “Non-toxic”. Also, in data set [3], the inhibition at 3 µg/mL was 60%.

With `Nc1nc(O)c2ncn([C@H]3C[C@H](O)[C@@H](CO)O3)c2n1`, the inhibition entry in data set [2] is “Active”.

`COc1nc(N)c2nc[nH]c2n1`: the inhibition entry in data set [2] was “Active”. Still for that read-out and setting: then `Nc1nc2c([nH]c(=O)n2[C@H]2C[C@H](O)[C@@H](CO)O2)c(=O)[nH]1`, with “Active”. On to `COc1nc(N)c2ncn([C@H]3C[C@H](O)[C@@H](CO)O3)c2n1`, for which the Activity entry in data set [1] is listed as “Non-toxic”. The inhibition result in data set [2] was “Active”. Consider `Nc1nc2c(ncn2[C@H]2C[C@H](O)[C@@H](CO)O2)c(=O)[nH]1` [DEOXYGUANOSINE], for which the Activity result in data set [1] is “Non-toxic”. Still for that read-out and setting: then `COc1nc(N)c2[nH]cnc2n1`, with “Non-toxic”. Turning to `Nc1nc2c(nc(O)n2[C@H]2C[C@H](O)[C@@H](CO)O2)c(=O)[nH]1`, the Activity result in data set [1] is reported as “Non-toxic”.
